Each block holds one compound with its values, some of them ahead of it.
Experiments:
Format in all cases: functional
B16 = assay: Growth inhibition of B16 mouse melanoma cells in culture was determined; details: read-out: ID50 (the source's name)
Summary of the method: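 B16 mouse melanoma monolayers in McCoy's 5A with 10% whole fetal calf serum, streptomycin and penicillin, 37 °C, 5% CO2. Drugs were dissolved in 0.05 M pH 7.4 potassium phosphate buffer or Me2SO and dosed at regularly spaced concentrations, generally 10^-7 to 10^-3 M. Cells were counted after 48 h; ID50 versus untreated controls was read from dose–response curves, triplicate.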

L1210 = assay: Growth inhibition of cultured L1210 mouse leukemia cells was determined; details: read-out: ID50 (the source's name)
Summary of the method: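 L1210 mouse leukemia cells in suspension in Eagle's MEM with 15% whole (non-dialyzed, non-heat-inactivated) fetal calf serum, antibiotics and 0.05 mM 2-mercaptoethanol, 37 °C, 5% CO2. Drugs in pH 7.4 phosphate buffer or Me2SO, generally 10^-7 to 10^-3 M. Coulter cell counts at 48 h; ID50 relative to untreated controls from dose–response curves, triplicate.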

Mus musculus [1] = assay: Antitumor activity against L1210 leukemia in mice (Average weight per mouse on day 1.) at the dose of 390 mg/kg
Summary of the method: (§1)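 Male B6D2F1J mice (5–9 per group) received 10^5 L1210 cells i.p. on day 0 and drug from day 1, given qd×5 or q4d(2,6). Vehicles were sterile water, 0.05 M potassium phosphate pH 7.4, or 0.4% Tween 80/0.5% CMC/0.9% benzyl alcohol/0.9% saline. Read-out is average body weight per mouse (g) on day 1.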

Mus musculus [2] = assay: Antitumor activity against L1210 leukemia in mice (Average 7-day weight change (%)) at the dose of 260 mg/kg
Summary of the method: (§2)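 Male B6D2F1J mice, groups of five to nine, inoculated ip with 10^5 L1210 cells on day 0. Drug treatment started day 1 on qd×5 or q4d(2,6) schedule. Vehicles: ara-C in sterile water; the n-butyl phosphate ester in 0.05 M pH 7.4 potassium phosphate buffer; others as suspensions in 0.4% Tween 80/0.5% low-density CMC/0.9% benzyl alcohol/0.9% saline. Mice weighed days 1 and 7; 7-day weight change given as g/mouse and %.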

Mus musculus [3] = assay: Antitumor activity against L1210 leukemia in mice (Average 7-day weight change (%)) at the dose of 130 mg/kg; summary of the method: as §2
Mus musculus [4] = assay: Antitumor activity against L1210 leukemia in mice (Average 7-day weight change) at the dose of 260 mg/kg; summary of the method: as §2
Mus musculus [5] = assay: Antitumor activity against L1210 leukemia in mice (Percent increase in life span.) at the dose of 260 mg/kg
Summary of the method: (§3)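 Male B6D2F1J mice, groups of 5–9, inoculated ip with 10^5 L1210 cells on day 0. Dosing starts day 1 on a qd×5 or q4d(2,6) schedule. Vehicles are sterile water, pH 7.4 0.05 M potassium phosphate buffer, or 0.4% Tween 80/0.5% CMC/0.9% benzyl alcohol/0.9% saline. %ILS = (T/C − 1)×100 from median survival. Weights taken days 1 and 7.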

Mus musculus [6] = assay: Antitumor activity against L1210 leukemia in mice (Average weight per mouse on day 1.) at the dose of 260 mg/kg; summary of the method: as §1
Mus musculus [7] = assay: Antitumor activity against L1210 leukemia in mice (Percent increase in life span.) at the dose of 130 mg/kg; summary of the method: as §3
Mus musculus [8] = assay: Antitumor activity against L1210 leukemia in mice (Average 7-day weight change) at the dose of 390 mg/kg; summary of the method: as §2
Mus musculus [9] = assay: Antitumor activity against L1210 leukemia in mice (Average 7-day weight change (%)) at the dose of 390 mg/kg; summary of the method: as §2
Mus musculus [10] = assay: Antitumor activity against L1210 leukemia in mice (Average 7-day weight change) at the dose of 130 mg/kg; summary of the method: as §2
Mus musculus [11] = assay: Antitumor activity against L1210 leukemia in mice (Percent increase in life span.) at the dose of 390 mg/kg; summary of the method: as §3
Mus musculus [12] = assay: Antitumor activity against L1210 leukemia in mice (Average weight per mouse on day 1.) at the dose of 130 mg/kg; summary of the method: as §1
Mus musculus [13] = assay: Antitumor activity against L1210 leukemia in mice (Average 7-day weight change (%)) at the dose of 115 mg/kg; summary of the method: as §2
Mus musculus [14] = assay: Antitumor activity against L1210 leukemia in mice (Average 7-day weight change) at the dose of 115 mg/kg; summary of the method: as §2
Mus musculus [15] = assay: Antitumor activity against L1210 leukemia in mice (Average 7-day weight change (%)) at the dose of 230 mg/kg; summary of the method: as §2
Mus musculus [16] = assay: Antitumor activity against L1210 leukemia in mice (Average weight per mouse on day 1.) at the dose of 230 mg/kg; summary of the method: as §1
Mus musculus [17] = assay: Antitumor activity against L1210 leukemia in mice (Average weight per mouse on day 1.) at the dose of 460 mg/kg; summary of the method: as §1
Mus musculus [18] = assay: Antitumor activity against L1210 leukemia in mice (Average 7-day weight change) at the dose of 230 mg/kg; summary of the method: as §2
Mus musculus [19] = assay: Antitumor activity against L1210 leukemia in mice (Average weight per mouse on day 1.) at the dose of 115 mg/kg; summary of the method: as §1
Mus musculus [20] = assay: Antitumor activity against L1210 leukemia in mice (Percent increase in life span.) at the dose of 460 mg/kg (mice surviving 20 or more days); summary of the method: as §3
Mus musculus [21] = assay: Antitumor activity against L1210 leukemia in mice (Percent increase in life span.) at the dose of 230 mg/kg; summary of the method: as §3
Mus musculus [22] = assay: Antitumor activity against L1210 leukemia in mice (Percent increase in life span.) at the dose of 115 mg/kg; summary of the method: as §3
Mus musculus [23] = assay: Antitumor activity against L1210 leukemia in mice (Average 7-day weight change) at the dose of 460 mg/kg; summary of the method: as §2
Mus musculus [24] = assay: Antitumor activity against L1210 leukemia in mice (Average 7-day weight change (%)) at the dose of 460 mg/kg; summary of the method: as §2
Mus musculus [25] = assay: Antitumor activity against L1210 leukemia in mice (Average weight per mouse on day 1.) at the dose of 200 mg/kg; summary of the method: as §1
Mus musculus [26] = assay: Antitumor activity against L1210 leukemia in mice (Average 7-day weight change) at the dose of 200 mg/kg; summary of the method: as §2
Mus musculus [27] = assay: Antitumor activity against L1210 leukemia in mice (Percent increase in life span.) at the dose of 113 mg/kg; summary of the method: as §3
Mus musculus [28] = assay: Antitumor activity against L1210 leukemia in mice (Average 7-day weight change) at the dose of 267 mg/kg; summary of the method: as §2
Mus musculus [29] = assay: Antitumor activity against L1210 leukemia in mice (Average 7-day weight change (%)) at the dose of 267 mg/kg; summary of the method: as §2
Mus musculus [30] = assay: Antitumor activity against L1210 leukemia in mice (Average 7-day weight change (%)) at the dose of 200 mg/kg; summary of the method: as §2
Mus musculus [31] = assay: Antitumor activity against L1210 leukemia in mice (Percent increase in life span.) at the dose of 267 mg/kg (mice surviving 20 or more days); summary of the method: as §3
Mus musculus [32] = assay: Antitumor activity against L1210 leukemia in mice (Average 7-day weight change (%)) at the dose of 113 mg/kg; details: dose 133 mg/kg; in the assay text read “133 mg/kg” for “113 mg/kg”; summary of the method: as §2
Mus musculus [33] = assay: Antitumor activity against L1210 leukemia in mice (Percent increase in life span.) at the dose of 200 mg/kg (mice surviving 20 or more days); summary of the method: as §3
Mus musculus [34] = assay: Antitumor activity against L1210 leukemia in mice (Average 7-day weight change) at the dose of 113 mg/kg; summary of the method: as §2
Mus musculus [35] = assay: Antitumor activity against L1210 leukemia in mice (Average weight per mouse on day 1.) at the dose of 267 mg/kg; summary of the method: as §1
Mus musculus [36] = assay: Antitumor activity against L1210 leukemia in mice (Average weight per mouse on day 1.) at the dose of 113 mg/kg; summary of the method: as §1

SMILES: Nc1ccn([C@@H]2O[C@H](COP(=O)(O)OCC(O)CO)[C@@H](O)[C@@H]2O)c(=O)n1 (stereo partly drawn)
IC50 (B16): 26 µM
IC50 (L1210): 0.65 µM

SMILES: CCCCCCCCCCCCCCCC(=O)O[C@H]1[C@@H]2Oc3nc(=N)ccn3[C@@H]2O[C@@H]1COP(=O)(O)OCCCC
Average weight (Mus musculus [1]): 24.5 g mouse-1
Weight change (Mus musculus [2]): 4%
Weight change (Mus musculus [3]): 4%
Weight change (Mus musculus [4]): 0.9 g mouse-1
ILS at 260 mg/kg (Mus musculus [5]): 62%
Average weight (Mus musculus [6]): 22.8 g mouse-1
ILS at 130 mg/kg (Mus musculus [7]): 62%
Weight change (Mus musculus [8]): -1.6 g mouse-1
Weight change (Mus musculus [9]): -7%
Weight change (Mus musculus [10]): 0.9 g mouse-1
ILS at 390 mg/kg (Mus musculus [11]): 74%
Average weight (Mus musculus [12]): 23 g mouse-1

SMILES: CCCCCCCCCCCCCCCC(=O)O[C@H]1[C@@H]2Oc3nc(=N)ccn3[C@@H]2O[C@@H]1COP(=O)(O)OCCCCCC
Weight change (Mus musculus [13]): 10%
Weight change (Mus musculus [14]): 2 g mouse-1
Weight change (Mus musculus [15]): 8%
Average weight (Mus musculus [16]): 22.2 g mouse-1
Average weight (Mus musculus [17]): 19.8 g mouse-1
Weight change (Mus musculus [18]): 1.8 g mouse-1
Average weight (Mus musculus [19]): 20.6 g mouse-1
ILS at 460 mg/kg (Mus musculus [20]): 75%
ILS at 230 mg/kg (Mus musculus [21]): 37%
ILS at 115 mg/kg (Mus musculus [22]): 25%
Weight change (Mus musculus [23]): 2.8 g mouse-1
Weight change (Mus musculus [24]): 14%

SMILES: CCCCCCCCCCCCCCCC(=O)O[C@H]1[C@@H]2Oc3nc(=N)ccn3[C@@H]2O[C@@H]1COP(=O)(O)OCCOCC
Average weight (Mus musculus [25]): 24.4 g mouse-1
Weight change (Mus musculus [26]): -4 g mouse-1
ILS at 113 mg/kg (Mus musculus [27]): 112%
Weight change (Mus musculus [28]): -3.6 g mouse-1
Weight change (Mus musculus [29]): -16%
Weight change (Mus musculus [30]): -16%
ILS at 267 mg/kg (Mus musculus [31]): 150%
Weight change (Mus musculus [32]): -11%
ILS at 200 mg/kg (Mus musculus [33]): 137%
Weight change (Mus musculus [34]): -2.6 g mouse-1
Average weight (Mus musculus [35]): 24 g mouse-1
Average weight (Mus musculus [36]): 24 g mouse-1

Further lines, results first:

IC50 (B16): 360 µM
IC50 (L1210): 11 µM
SMILES: CCCCCCCCOP(=O)(O)OC[C@H]1O[C@@H](n2ccc(N)nc2=O)[C@@H](O)[C@@H]1O

IC50 (L1210): 11 µM
SMILES: CCCCCCCCCCCCCCCCOP(=O)(O)OC[C@H]1O[C@@H](n2ccc(N)nc2=O)[C@@H](O)[C@@H]1O

IC50 (L1210): 7.8 µM
SMILES: CCCCCCOP(=O)(O)OC[C@H]1O[C@@H](n2ccc(N)nc2=O)[C@@H](O)[C@@H]1O

IC50 (B16): 70 µM
IC50 (L1210): 4 µM
SMILES: CCOP(=O)(O)OC[C@H]1O[C@@H](n2ccc(N)nc2=O)[C@@H](O)[C@@H]1O

IC50 (B16): 25 µM
IC50 (L1210): 1 µM
SMILES: Nc1ccn([C@@H]2O[C@H](COP(=O)(O)OCC(O)COCc3ccccc3)[C@@H](O)[C@@H]2O)c(=O)n1 (stereo partly drawn)

IC50 (B16): 1.5 µM
IC50 (L1210): 0.35 µM
SMILES: Nc1ccn([C@@H]2O[C@H](COP(=O)(O)O)[C@@H](O)[C@H]2O)c(=O)n1
